From ChEMBL document CHEMBL1765020, “Synthesis and structure-affinity relationships of novel dibenzylideneacetone derivatives as probes for β-amyloid plaques” (J Med Chem, 2011)

Legend:
[1] = tested on: Kidney; assay: Biodistribution in ddY mouse kidney at 1 uCi/100 uL, iv after 30 mins by gamma counting; format: ADME, organism-based; conditions: in vivo, 0.5 h
[2] = tested on: Kidney; assay: Biodistribution in ddY mouse kidney at 1 uCi/100 uL, iv after 120 mins by gamma counting; format: ADME, organism-based; conditions: in vivo, 2 h
Summary of the method: (§1)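 Normal female ddY mice (5 weeks, about 20 g; n = 4 per group) received radiotracer iv. Organs were removed and weighed at 2–120 min and counted in a γ-counter. Percent dose per gram of wet tissue was calculated against diluted aliquots of the injected material and reported as mean ± SD.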

[3] = tested on: Blood; assay: Biodistribution in ddY mouse blood at 1 uCi/100 uL, iv after 30 mins by gamma counting; format: ADME, organism-based; conditions: in vivo, 0.5 h; summary of the method: as §1
[4] = tested on: Liver; assay: Biodistribution in ddY mouse liver at 1 uCi/100 uL, iv after 60 mins by gamma counting; format: ADME, organism-based; conditions: in vivo, 1 h
[5] = tested on: Heart; assay: Biodistribution in ddY mouse heart at 1 uCi/100 uL, iv after 120 mins by gamma counting; format: ADME, organism-based; conditions: in vivo, 2 h; summary of the method: as §1
[6] = tested on: Spleen; assay: Biodistribution in ddY mouse spleen at 1 uCi/100 uL, iv after 15 mins by gamma counting; format: ADME, organism-based; conditions: in vivo, 0.25 h
[7] = tested on: Stomach; assay: Biodistribution in ddY mouse stomach at 1 uCi/100 uL, iv after 2 mins by gamma counting; format: ADME, organism-based; conditions: in vivo
[8] = tested on: Blood; assay: Biodistribution in ddY mouse blood at 1 uCi/100 uL, iv after 60 mins by gamma counting; format: ADME, organism-based; conditions: in vivo, 1 h; summary of the method: as §1
[9] = tested on: Lung; assay: Biodistribution in ddY mouse lung at 1 uCi/100 uL, iv after 30 mins by gamma counting; format: ADME, organism-based; conditions: in vivo, 0.5 h
[10] = tested on: Liver; assay: Biodistribution in ddY mouse liver at 1 uCi/100 uL, iv after 30 mins by gamma counting; format: ADME, organism-based; conditions: in vivo, 0.5 h
[11] = tested on: Blood; assay: Biodistribution in ddY mouse blood at 1 uCi/100 uL, iv after 2 mins by gamma counting; format: ADME, organism-based; conditions: in vivo; summary of the method: as §1
[12] = tested on: Spleen; assay: Biodistribution in ddY mouse spleen at 1 uCi/100 uL, iv after 30 mins by gamma counting; format: ADME, organism-based; conditions: in vivo, 0.5 h
[13] = tested on: Intestine; assay: Biodistribution in ddY mouse intestine at 1 uCi/100 uL, iv after 60 mins by gamma counting; format: ADME, organism-based; conditions: in vivo, 1 h; summary of the method: as §1
[14] = tested on: Thyroid gland; assay: Biodistribution in ddY mouse thyroid at 1 uCi/100 uL, iv after 60 mins by gamma counting; format: ADME, organism-based; conditions: in vivo, 1 h
[15] = tested on: Thyroid gland; assay: Biodistribution in ddY mouse thyroid at 1 uCi/100 uL, iv after 120 mins by gamma counting; format: ADME, organism-based; conditions: in vivo, 2 h
[16] = tested on: Liver; assay: Biodistribution in ddY mouse liver at 1 uCi/100 uL, iv after 120 mins by gamma counting; format: ADME, organism-based; conditions: in vivo, 2 h
[17] = tested on: Brain; assay: Biodistribution in ddY mouse brain at 1 uCi/100 uL, iv after 2 mins by gamma counting; format: ADME, organism-based; conditions: in vivo; summary of the method: as §1
[18] = tested on: Kidney; assay: Biodistribution in ddY mouse kidney at 1 uCi/100 uL, iv after 2 mins by gamma counting; format: ADME, organism-based; conditions: in vivo; summary of the method: as §1
[19] = tested on: Stomach; assay: Biodistribution in ddY mouse stomach at 1 uCi/100 uL, iv after 60 mins by gamma counting; format: ADME, organism-based; conditions: in vivo, 1 h
[20] = tested on: Kidney; assay: Biodistribution in ddY mouse kidney at 1 uCi/100 uL, iv after 15 mins by gamma counting; format: ADME, organism-based; conditions: in vivo, 0.25 h; summary of the method: as §1
[21] = tested on: Heart; assay: Biodistribution in ddY mouse heart at 1 uCi/100 uL, iv after 60 mins by gamma counting; format: ADME, organism-based; conditions: in vivo, 1 h; summary of the method: as §1
[22] = tested on: Brain; assay: Biodistribution in ddY mouse brain at 1 uCi/100 uL, iv after 60 mins by gamma counting; format: ADME, organism-based; conditions: in vivo, 1 h; summary of the method: as §1
[23] = tested on: Spleen; assay: Biodistribution in ddY mouse spleen at 1 uCi/100 uL, iv after 60 mins by gamma counting; format: ADME, organism-based; conditions: in vivo, 1 h
[24] = tested on: Brain; assay: Biodistribution in ddY mouse brain at 1 uCi/100 uL, iv after 30 mins by gamma counting; format: ADME, organism-based; conditions: in vivo, 0.5 h; summary of the method: as §1
[25] = tested on: Intestine; assay: Biodistribution in ddY mouse intestine at 1 uCi/100 uL, iv after 120 mins by gamma counting; format: ADME, organism-based; conditions: in vivo, 2 h; summary of the method: as §1
[26] = tested on: Stomach; assay: Biodistribution in ddY mouse stomach at 1 uCi/100 uL, iv after 120 mins by gamma counting; format: ADME, organism-based; conditions: in vivo, 2 h
[27] = tested on: Intestine; assay: Biodistribution in ddY mouse intestine at 1 uCi/100 uL, iv after 15 mins by gamma counting; format: ADME, organism-based; conditions: in vivo, 0.25 h; summary of the method: as §1
[28] = tested on: Intestine; assay: Biodistribution in ddY mouse intestine at 1 uCi/100 uL, iv after 2 mins by gamma counting; format: ADME, organism-based; conditions: in vivo; summary of the method: as §1
[29] = tested on: Brain; assay: Biodistribution in ddY mouse brain at 1 uCi/100 uL, iv after 15 mins by gamma counting; format: ADME, organism-based; conditions: in vivo, 0.25 h; summary of the method: as §1
[30] = tested on: Heart; assay: Biodistribution in ddY mouse heart at 1 uCi/100 uL, iv after 30 mins by gamma counting; format: ADME, organism-based; conditions: in vivo, 0.5 h; summary of the method: as §1
[31] = tested on: Stomach; assay: Biodistribution in ddY mouse stomach at 1 uCi/100 uL, iv after 30 mins by gamma counting; format: ADME, organism-based; conditions: in vivo, 0.5 h
[32] = tested on: Brain; assay: Ratio of drug uptake in ddY mouse brain at 1 uCi/100 uL, iv after 2 mins to drug uptake in ddY mouse brain at 1 uCi/100 uL, iv after 60 mins; format: ADME, organism-based; conditions: in vivo
Summary of the method: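 Normal female ddY mice (5 weeks) received the radiotracer iv, and brain uptake (% ID/g, n = 4) was measured by gamma counting at 2 and 60 min. The index is brain uptake at 2 min divided by brain uptake at 60 min.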

[33] = tested on: Thyroid gland; assay: Biodistribution in ddY mouse thyroid at 1 uCi/100 uL, iv after 30 mins by gamma counting; format: ADME, organism-based; conditions: in vivo, 0.5 h
[34] = Partition coefficient, log D of the compound; format: physicochemical; conditions: octanol/water
Summary of the method: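 Radiotracer partitioned between n-octanol and PBS: vortexed 3 min at room temperature, centrifuged 5 min at 3000 rpm. Weighed samples of the octanol (100 μL) and buffer (500 μL) layers were counted. log D is the log of the ratio of counts per gram, octanol versus PBS.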

[35] = tested on: Stomach; assay: Biodistribution in ddY mouse stomach at 1 uCi/100 uL, iv after 15 mins by gamma counting; format: ADME, organism-based; conditions: in vivo, 0.25 h
[36] = tested on: Thyroid gland; assay: Biodistribution in ddY mouse thyroid at 1 uCi/100 uL, iv after 2 mins by gamma counting; format: ADME, organism-based; conditions: in vivo
[37] = tested on: Thyroid gland; assay: Biodistribution in ddY mouse thyroid at 1 uCi/100 uL, iv after 15 mins by gamma counting; format: ADME, organism-based; conditions: in vivo, 0.25 h
[38] = tested on: Brain; assay: Biodistribution in ddY mouse brain at 1 uCi/100 uL, iv after 120 mins by gamma counting; format: ADME, organism-based; conditions: in vivo, 2 h; summary of the method: as §1
[39] = tested on: Liver; assay: Biodistribution in ddY mouse liver at 1 uCi/100 uL, iv after 15 mins by gamma counting; format: ADME, organism-based; conditions: in vivo, 0.25 h
[40] = tested on: Kidney; assay: Biodistribution in ddY mouse kidney at 1 uCi/100 uL, iv after 60 mins by gamma counting; format: ADME, organism-based; conditions: in vivo, 1 h
[41] = tested on: Spleen; assay: Biodistribution in ddY mouse spleen at 1 uCi/100 uL, iv after 120 mins by gamma counting; format: ADME, organism-based; conditions: in vivo, 2 h
[42] = tested on: Blood; assay: Biodistribution in ddY mouse blood at 1 uCi/100 uL, iv after 120 mins by gamma counting; format: ADME, organism-based; conditions: in vivo, 2 h; summary of the method: as §1
[43] = tested on: Intestine; assay: Biodistribution in ddY mouse intestine at 1 uCi/100 uL, iv after 30 mins by gamma counting; format: ADME, organism-based; conditions: in vivo, 0.5 h; summary of the method: as §1
[44] = tested on: Lung; assay: Biodistribution in ddY mouse lung at 1 uCi/100 uL, iv after 120 mins by gamma counting; format: ADME, organism-based; conditions: in vivo, 2 h
[45] = tested on: Lung; assay: Biodistribution in ddY mouse lung at 1 uCi/100 uL, iv after 60 mins by gamma counting; format: ADME, organism-based; conditions: in vivo, 1 h
[46] = tested on: Liver; assay: Biodistribution in ddY mouse liver at 1 uCi/100 uL, iv after 2 mins by gamma counting; format: ADME, organism-based; conditions: in vivo
[47] = tested on: Lung; assay: Biodistribution in ddY mouse lung at 1 uCi/100 uL, iv after 2 mins by gamma counting; format: ADME, organism-based; conditions: in vivo
[48] = tested on: Blood; assay: Biodistribution in ddY mouse blood at 1 uCi/100 uL, iv after 15 mins by gamma counting; format: ADME, organism-based; conditions: in vivo, 0.25 h; summary of the method: as §1
[49] = tested on: Lung; assay: Biodistribution in ddY mouse lung at 1 uCi/100 uL, iv after 15 mins by gamma counting; format: ADME, organism-based; conditions: in vivo, 0.25 h
[50] = tested on: Heart; assay: Biodistribution in ddY mouse heart at 1 uCi/100 uL, iv after 2 mins by gamma counting; format: ADME, organism-based; conditions: in vivo; summary of the method: as §1
[51] = tested on: Spleen; assay: Biodistribution in ddY mouse spleen at 1 uCi/100 uL, iv after 2 mins by gamma counting; format: ADME, organism-based; conditions: in vivo
[52] = tested on: Heart; assay: Biodistribution in ddY mouse heart at 1 uCi/100 uL, iv after 15 mins by gamma counting; format: ADME, organism-based; conditions: in vivo, 0.25 h; summary of the method: as §1

Drug uptake [1]: 15.54 % ID/g
Drug uptake [2]: 13.43 % ID/g
Drug uptake [3]: 4.84 % ID/g
Drug uptake [4]: 22.63 % ID/g
Drug uptake [5]: 1.91 % ID/g
Drug uptake [6]: 3.36 % ID/g
Drug uptake [7]: 3.26 % ID/organ
Drug uptake [8]: 3.35 % ID/g
Drug uptake [9]: 6.18 % ID/g
Drug uptake [10]: 23.88 % ID/g
Drug uptake [11]: 7.48 % ID/g
Drug uptake [12]: 2.22 % ID/g
Drug uptake [13]: 23.62 % ID/g
Drug uptake [14]: 23.96 % ID/g
Drug uptake [15]: 72.93 % ID/g
Drug uptake [16]: 27.83 % ID/g
Drug uptake [17]: 4.68 % ID/g
Drug uptake [18]: 14.73 % ID/g
Drug uptake [19]: 3.34 % ID/organ
Drug uptake [20]: 16.49 % ID/g
Drug uptake [21]: 1.74 % ID/g
Drug uptake [22]: 0.71 % ID/g
Drug uptake [23]: 1.52 % ID/g
Drug uptake [24]: 1.38 % ID/g
Drug uptake [25]: 41.29 % ID/g
Drug uptake [26]: 4.49 % ID/organ
Drug uptake [27]: 10.33 % ID/g
Drug uptake [28]: 3.53 % ID/g
Drug uptake [29]: 2.62 % ID/g
Drug uptake [30]: 3.29 % ID/g
Drug uptake [31]: 3.17 % ID/organ
Ratio [32]: 6.59
Drug uptake [33]: 27.78 % ID/g
logD [34]: 3.55
Drug uptake [35]: 3.82 % ID/organ
Drug uptake [36]: 18.2 % ID/g
Drug uptake [37]: 28.09 % ID/g
Drug uptake [38]: 0.54 % ID/g
Drug uptake [39]: 40.83 % ID/g
Drug uptake [40]: 10.46 % ID/g
Drug uptake [41]: 1.23 % ID/g
Drug uptake [42]: 4.46 % ID/g
Drug uptake [43]: 13.19 % ID/g
Drug uptake [44]: 3.9 % ID/g
Drug uptake [45]: 3.5 % ID/g
Drug uptake [46]: 39.22 % ID/g
Drug uptake [47]: 9.67 % ID/g
Drug uptake [48]: 6.02 % ID/g
Drug uptake [49]: 7.42 % ID/g
Drug uptake [50]: 8.11 % ID/g
Drug uptake [51]: 4.57 % ID/g
Drug uptake [52]: 4.14 % ID/g
Structure (SMILES): CNc1ccc(/C=C/C(=O)/C=C/c2ccc([125I])cc2)cc1
